This is a sample that favours compounds with a hit; in the whole collection about 1.7% have one here.
CAL PDZ FP-1: blocks peptide binding to the human CAL PDZ domain; inhibition, % at 24.9 µM; AID 602252; Q9HD26; actives 0.92% (n = 300,000); purified CAL PDZ, TMR-peptide fluorescence polarization, 1 h;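 active means mean inhibition of at least 30% with at least half of replicates also reaching 30%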;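 further: 0% = DMSO neutral control and 100% = excess unlabeled competitor peptide PRC23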
APOBEC3G inh: blocks human APOBEC3G single-stranded DNA deamination. actives 0.28% (n = 330,000). Q9HC16. AID 493012. inhibition, % at 20 µM. recombinant A3G, ssDNA deamination FAM/TAMRA fluorescence;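 active means inhibition of at least 40% at 20 µM, with no more than 30% in the related APOBEC3A deaminase screen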;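 further: plate controls were DMSO wells with A3G for no effect and wells lacking A3G enzyme for full effect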
C-LANA FP: blocks KSHV LANA C-terminal domain binding to DNA | MBP-C-LANA/FAM-LBS DNA binding, fluorescence polarization | actives 0.078% (n = 340,000) | inhibition, % at 9 µM;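 active means highest replicate inhibition at or above 60% at 9 µM, even if other replicates fall short; inactive means all replicates below 60% inhibition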;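 further: 0% = neutral control wells and 100% = 4 µM acridine orange control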
CAL PDZ FP-2: inhibitors of human CAL PDZ peptide binding | actives 0.02% (n = 330,000) | purified CAL PDZ, TMR-peptide fluorescence polarization, 1 h | inhibition, % at 20 µM | Q9HD26;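 active means highest replicate inhibition of at least 40%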;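 further: plate controls were DMSO neutral control wells for no effect and unlabeled competitor peptide control wells for full effect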
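System: purified tagged CAL PDZ domain construct (CerCALP). Schedule: 1 h incubation at room temperature before polarization reading. Medium: 25 mM sodium phosphate pH 7.4, 150 mM NaCl, TCEP, IgG, Thesit. Read-out: percent inhibition from loss of millipolarization. Measured by: FP readout, S and P plane fluorescence. Probe or stimulus: fluorescent TMR peptide probe.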
A3A deaminase: inhibitors of human APOBEC3A DNA deaminase; recombinant A3A, FAM/TAMRA ssDNA deamination fluorescence; actives 0.41% (n = 330,000); inhibition, % at 20 µM; AID 493011; P31941;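 active means at least 40% inhibition at 20 µM here, with at most 30% in a related deaminase screen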;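 further: plate controls were A3A with DMSO for no effect and wells lacking A3A enzyme for full effect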
Target sequence (P31941 whole entry, looked up): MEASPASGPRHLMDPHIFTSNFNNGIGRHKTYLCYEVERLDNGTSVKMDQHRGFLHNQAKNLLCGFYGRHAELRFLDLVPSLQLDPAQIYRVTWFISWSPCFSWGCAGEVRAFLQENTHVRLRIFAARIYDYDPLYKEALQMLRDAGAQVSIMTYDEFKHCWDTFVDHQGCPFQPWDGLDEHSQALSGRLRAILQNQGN
Keap1 Nrf2 FP: Keap1-Nrf2 (human) interaction inhibition. Q14145. Keap1 Kelch-Nrf2 peptide fluorescence polarization, 1536-well. inhibition, % at 9.4 µM. actives 0.15% (n = 340,000). AID 504523; in the data active means inhibition above about 12%;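 further: human Keap1 Kelch domain with fluorescein labeled Nrf2 9mer peptide probe; 0% = neutral control wells and 100% = peptide positive control; higher means more block of Keap1 binding to Nrf2 peptide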
A3G conf: APOBEC3G (human) deaminase inhibition, confirmed. shares compounds with APOBEC3G inh. actives 72% (n = 890). recombinant A3G ssDNA deaminase, UDG/FAM-TAMRA fluorescence. inhibition, % at 20 µM;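 active means inhibition reaching a set limit in any replicate at 20 µM, the limit being 80% of the first screen's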
UDG A3G counter: E. coli UDG inhibition in APOBEC3G counter-screen; AID 504715; shares compounds with APOBEC3G inh; inhibition, % at 20 µM; UDG counterscreen, FAM/TAMRA oligo fluorescence; 710 tested, under 10 active;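 active means compounds giving 40% or more inhibition at 20 µM in any one of the three replicates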;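 further: plate controls were DMSO wells with UDG and oligo for no effect and DMSO wells lacking both for full effect; inhibitors lower the FAM signal released by uracil excision and alkaline cleavage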
Target sequence (P12295 whole entry, looked up): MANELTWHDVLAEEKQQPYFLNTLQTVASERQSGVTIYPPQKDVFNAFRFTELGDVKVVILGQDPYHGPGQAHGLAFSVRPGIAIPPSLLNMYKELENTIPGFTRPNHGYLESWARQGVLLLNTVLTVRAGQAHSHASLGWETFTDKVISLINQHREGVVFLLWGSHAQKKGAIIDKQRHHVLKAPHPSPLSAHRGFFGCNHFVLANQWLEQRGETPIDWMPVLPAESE
Active calls of the source: *; nt = not tested or not shown.

SMILES | CAL PDZ FP-1 | APOBEC3G inh | C-LANA FP | CAL PDZ FP-2 | A3A deaminase | Keap1 Nrf2 FP | A3G conf | UDG A3G counter
CCC1=NNc2cccc3c(OC)ccc1c23 | nt | 60.1* | nt | nt | 2.4 | nt | 73.1* | nt
O=c1c2c(-c3ccc([N+](=O)[O-])cc3)ccnc2[nH]n1-c1ccccc1 | 0.2 | 1.0 | -2.4 | nt | -2.2 | 1.0 | nt | nt
C=CCn1c(-c2cc(Cl)ccc2OC)n[nH]c1=S | -2.3 | 45.7* | 3.4 | 1.4 | -4.9 | -0.9 | 81.1* | 1.6
Cc1noc(C)c1COc1ccc(C(=O)NCCc2ccc(F)cc2)cc1 | nt | -8.1 | -0.8 | -0.4 | -2.4 | 3.9 | nt | nt
CN(C)S(=O)(=O)c1cccc(-n2sc3ccccc3c2=O)c1 | -2.6 | 85.3* | 0.2 | 0.2 | -3.2 | 1.4 | 93.4* | -1.9
C/C(=N\NC(=O)C(=O)N/N=C(\C)c1cccc(O)c1)c1cccc(O)c1 | 4.5 | 58.4* | -0.7 | -0.9 | 2.4 | -1.4 | 0.6 | nt
CCOc1cc(/C=C2\CCCc3c2nc2ccccc2c3C(=O)O)ccc1OC | -1.9 | 47.8* | 3.4 | -2.5 | 21.4 | 1.5 | 17.8 | nt
CCOC(=O)c1c(N)sn(-c2ccccc2C)c1=S | 3.6 | 57.0* | 4.0 | -0.9 | -20.8 | 0.9 | 53.8* | -0.3
CC(=O)NCCC(=O)Nc1nc(-c2c[nH]c3ccccc23)cs1 | -1.1 | 78.8* | 0.5 | -1.5 | -4.2 | -8.5 | -4.8 | 0.8
CC1(c2ccc3ccccc3c2)NC(=O)N(CC(=O)N2CCN(Cc3ccccc3)CC2)C1=O (centres undefined) | -0.7 | 0.3 | 3.0 | -0.9 | 4.5 | -2.5 | nt | nt
O=C(COC(=O)C1CCN(/C=C/C(=O)C(F)(F)F)CC1)Nc1cccc(F)c1 | -4.3 | 10.3 | 0.1 | -0.1 | 0.8 | -6.5 | nt | nt
CC1(C)Cc2c(C#N)c(SCC(=O)O)nc(N3CCOCC3)c2CO1 | 14.6 | 61.0* | -0.1 | -0.5 | -3.4 | -4.1 | -8.8 | -7.2
COc1ccc(S(=O)(=O)N2CCOCC2)cc1NC(=O)CCc1cc(OC)c(OC)c(OC)c1 | 4.3 | -0.5 | 0.0 | 0.6 | -0.8 | 2.8 | nt | nt
Cc1cnc(C(=O)OCc2csc(CC(=O)Nc3ccccc3C)n2)cn1 | nt | -2.1 | -0.9 | -1.0 | 4.7 | 3.6 | nt | nt
C[C@H]1CN(S(=O)C(C)(C)C)[C@H](CCO)/C1=C\c1ccccc1 (some centres undefined) | 1.3 | nt | 0.4 | -1.2 | nt | -4.5 | nt | nt
N#C/C(=C(/O)COc1ccccc1)c1nc2ccccc2s1 | 3.8 | 3.7 | -0.9 | -0.5 | 5.5 | -3.0 | nt | nt
Cc1cc(Cl)c(OCCCCNC(C)(C)C)c(Br)c1 | nt | -6.8 | nt | nt | -6.8 | nt | nt | nt
CC(=O)OCC(=O)[C@@]1(O)CC[C@H]2[C@@H]3CCC4=CC(=O)CC[C@]4(C)[C@H]3C(=O)C[C@@]21C | nt | -4.4 | 0.3 | -0.1 | -0.6 | 1.5 | nt | nt
Cc1c(NS(=O)(=O)c2ccccc2)c(=O)n(-c2ccccc2)n1C | -0.4 | -5.4 | 1.1 | 0.2 | -3.2 | -0.6 | nt | nt
O=C(OCN1C(=O)c2ccccc2C1=O)c1cccc(S(=O)(=O)N2CCOCC2)c1 | -5.4 | -3.9 | 1.5 | -1.8 | -0.3 | 1.1 | nt | nt
COC(=O)Nc1ccc(S(=O)(=O)N2CCCCC2C(=O)NCc2ccco2)cc1 (centres undefined) | -3.4 | 63.2* | 1.8 | -0.6 | 0.6 | -0.3 | 1.9 | nt
CC(C)Cn1c(-c2ccco2)n[nH]c1=S | 7.3 | 46.3* | -0.6 | nt | 1.2 | -3.8 | 20.8 | nt
O=C(CCNC(=O)c1ccccc1Cl)NCCc1ccc(C(F)(F)F)cc1 | -2.7 | -3.3 | 0.7 | -3.5 | 0.6 | -5.3 | nt | nt
CN1CCN(C(=O)C2=C[C@@H](C3CCCCC3)C[C@@H](OCCCCO)O2)CC1 | 0.2 | -7.0 | -0.2 | -0.5 | -1.9 | -5.0 | nt | nt
Cc1nn(C(=O)N2CCOCC2)c(C)c1C | -0.3 | 61.9* | -0.6 | -2.3 | 2.8 | 2.0 | 2.6 | nt
SMILES | CAL PDZ FP-1 | APOBEC3G inh | C-LANA FP | CAL PDZ FP-2 | A3A deaminase | Keap1 Nrf2 FP | A3G conf | UDG A3G counter
Nc1ccccc1SSc1ccccc1N | -4.9 | 81.8* | -0.6 | -1.4 | 1.0 | -4.1 | 63.2* | 1.2
CCOC(=O)Cc1csc(NC(=O)c2ccc3ncsc3c2)n1 | -3.7 | -4.7 | 1.4 | -0.7 | -5.6 | -4.9 | nt | nt
Cc1noc(C)c1C(=O)NNc1ccc(C(C)C)cc1 | -2.4 | 45.7* | 1.1 | -0.5 | -2.5 | 3.4 | 14.6 | -2.3
CCn1c(SCC(=O)Nc2cccc(OC)c2)nc2ccccc2c1=O | 0.4 | 10.6 | 0.0 | -1.5 | 5.0 | -0.1 | nt | nt
O=c1c2ccccc2sn1-c1ccccc1 | -0.8 | 86.8* | -2.1 | -1.1 | -0.9 | -88.1 | 91.4* | -3.7
CCOC(=O)CNC(=O)CCc1nnc2ccc(N3CCC(C)CC3)nn12 | 2.0 | -5.8 | 5.0 | 0.9 | -2.3 | -4.9 | nt | nt
CCN(CC)C(=O)Nc1ccc(C(=O)OC)cc1 | -6.7 | -3.9 | 1.2 | -2.5 | 0.3 | 0.9 | nt | nt
CCn1c(-c2cccc(Cl)c2)n[nH]c1=S | 0.9 | 46.8* | -3.0 | -1.1 | -4.7 | -3.5 | 77.2* | -3.2
Cc1nc2[nH]c(=S)[nH]c2cc1Br | -2.2 | 47.1* | 1.5 | -0.2 | -2.2 | 3.6 | 82.5* | 1.8
O=C(N/N=C/c1c[nH]c2ccccc12)c1ccncc1 | 3.6 | 6.7 | 3.0 | -0.3 | 2.3 | -5.3 | nt | nt
O=C(NCc1ccccn1)c1ccc([N+](=O)[O-])cc1 | -2.2 | -6.2 | 0.0 | -2.3 | -2.1 | -6.8 | nt | nt
CC(Cc1c[nH]c2ccccc12)C(=O)O (centres undefined) | 11.2 | 40.2* | 10.4 | -1.2 | 4.1 | -2.6 | 44.7* | nt
O=S(=O)(c1cccc(-c2n[nH]c(=S)n2Cc2ccccc2)c1)N1CCOCC1 | -3.9 | 46.2* | 0.5 | 1.7 | -4.9 | -3.6 | 72.0* | -7.6
CC(C)c1ccc(C(=O)COC(=O)C(O)c2ccccc2)cc1 (centres undefined) | -7.1 | -4.1 | 3.3 | -0.9 | -4.9 | 1.5 | nt | nt
COc1ccc(NS(=O)(=O)c2cc(C(=O)N3CCN(C/C=C/c4ccccc4)CC3)ccc2C)cc1 | -2.3 | -6.7 | -1.8 | -1.2 | -1.4 | 2.6 | nt | nt
Cc1cc(C)c(S(=O)(=O)NCC2CCC(C(=O)NCCCN3CCOCC3)CC2)c(C)c1 (centres undefined) | -1.6 | nt | -1.9 | -0.8 | nt | 3.6 | nt | nt
O=[N+]([O-])c1cc(Cl)ccc1Nc1ccccc1 | 7.8 | -1.1 | 1.2 | 0.7 | -2.8 | -0.8 | nt | nt
C=CCn1c(-c2cccc(OC)c2)n[nH]c1=S | -3.2 | 50.7* | 1.5 | -0.8 | 0.1 | 1.5 | 13.3 | nt
CC(C)c1ccc(NNC(=O)C2CCC2)cc1 | 0.8 | 49.9* | 1.9 | -0.5 | 3.7 | 1.6 | 16.9 | nt

Source: PubChem BioAssay
